In experiment [1] the test system is K562. The experiment in a line: Cytotoxicity against human K562 cells. The experiment is classed as functional, cell-based.
For experiment [2], the system named is Escherichia coli. The experiment in a line: Antibacterial activity against Escherichia coli. Format: functional, organism-based.
Experiment [3] is described as follows: Toxicity in sea urchin egg assessed as inhibition of development of fertilized egg by light microscopy. On the set-up: species or system Tripneustes gratilla. The method in brief: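 Eggs and sperm were collected from mature Tripneustes gratilla specimens for the fertilized-egg development assay.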
Experiment [4] has as its system P388. The experiment in a line: Cytotoxicity against mouse P388 cells. Format: functional, cell-based.
Experiment [5] in a line: Cytotoxicity against rat NBT2 cells assessed as cell survival at 10 ug/mL after 16 hrs by phase contrast microscope. The experiment is classed as functional. The note with it: NBT2, 16 h, read-out: Activity. The method in brief: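 Rat bladder epithelial carcinoma NBT-II cells were exposed to 10 μg/mL test agent. Phase contrast images of control and treated cells were recorded after 16 h on an image-based high content imaging workstation.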

In experiment [6] the test system is Bacillus cereus. The experiment in a line: Antibacterial activity against Bacillus cereus. Format: functional, organism-based.
The subject of experiment [7] is NBT2. Put plainly: Disruption of actin cytoskeleton in rat NBT2 cells at 10 ug/mL after 16 hrs by TMR-phalloidin imaging analysis. The experiment is classed as functional, cell-based. The method in brief:
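NBT-II rat bladder epithelial carcinoma cells were treated at 10 μg/mL. Cells were then permeabilized and stained with TMR-phalloidin to image the actin cytoskeleton, with control cells for comparison.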

Experiment [8] concerns Staphylococcus aureus. The experiment in a line: Antibacterial activity against methicillin-resistant Staphylococcus aureus. Format: functional, organism-based.

Each structure is given as a SMILES string. ≈ marks a conversion by molar mass, not a printed value. Calls of active or inactive are those of the source. No cut-off for these calls is given here.

As usually defined, the IC50 is the concentration at which inhibition is half-maximal. Turning to `CC(=O)O[C@@H](Cc1ccoc1)[C@@H]1[C@@]23CCCC(C)(C)[C@@H]2CC[C@]1(C)OC3` [CACOFURAN A], the results for the IC50 in experiment [1], in experiment [3] and in experiment [4] were over 1 mg/L, 0.5 mg/L (≈ 1.39 µM) and over 1 mg/L, respectively. The result in experiment [2], in experiment [6] and in experiment [8] was inactive. Besides, in experiment [5], the viability at 10 µg/mL is 50%. For the same compound, the outcome in experiment [7] was Active.

For `CC1(C)CCC[C@@]23CO[C@@](C)(CC[C@@H]12)[C@@H]3[C@@H](O)Cc1ccoc1` [CACOFURAN B], the concentration for half-maximal inhibition (IC50) in experiment [1] is over 1 mg/L; in experiment [3], 5 mg/L (≈ 15.7 µM); in experiment [4], over 1 mg/L. Besides, the result in experiment [2], in experiment [6] and in experiment [8] was inactive. Moreover, the viability at 10 µg/mL in experiment [5] came out at 50%. Moreover, the result in experiment [7] was Active.
